Assay results from different studies.
Target: Serine/threonine-protein kinase pim-2 (PIM2, Homo sapiens, UniProt Q9P1W9)

With Nc1ncc(-c2nc(N3CCOCC3)nc(N3CCOCC3)n2)c(C(F)F)n1 the remaining binding was 92% (binding; competition with immobilised ligand; 10 µM).
With N#CC1(c2ccccn2)CCN(Cc2cc(C(=O)O)c(=O)n3ccccc23)CC1 the remaining binding was 100% (cell-free assay; competition with immobilised ligand; 1 µM).
Cn1cc(-c2cccc(N3CCc4c(sc5c4CC(C)(C)C5)C3=O)c2CO)cc(Nc2ccncn2)c1=O gave an inhibition of 1% (enzyme activity; inhibitor; 1 µM).
The remaining activity of CC(C)(C)c1cc(C=C(C#N)C#N)cc(Br)c1O is reported as 115% (enzyme activity; inhibitor; 0.5 µM).
With COc1ncccc1-c1cnn2ccc(N3CCN(C(=O)OC(C)C)CC3)nc12 the remaining binding was 100% (binding; competition with immobilised ligand; 1 µM).
Cn1cc(-c2cc(F)cc(N3CCn4c(cc5c4CCCC5)C3=O)c2CO)cc(Nc2ccc(N3CCN(C4COC4)CC3)cn2)c1=O has an inhibition of -1% (enzyme activity; inhibitor; 0.1 µM).
C#Cc1n[nH]c2c(-c3cn(C(C)c4ccccn4)c(=O)[nH]c3=O)cc(F)cc12 (stereo not drawn) has an inhibition of -1.5% (enzyme activity; inhibitor; 1 µM).
With O=c1[nH]c2ccccc2n1C1CCN(Cc2ccc(-c3[nH]c4cc5ncnc5cc4nc3-c3ccccc3)cc2)CC1 the remaining signal was 111% (cell-free assay; 0.5 µM).
For Cn1cncc1[C@](O)(COc1ccc(C#N)cc1-c1ccc(OC(F)(F)F)cc1)c1ccc(C#N)cc1, the remaining binding was 84% (cell-free assay; competition with immobilised ligand; 1 µM).
Cc1nn(C)cc1-c1nc2c(N3CCN(Cc4ccc(Cl)cc4)CC3)c(Cl)cnc2[nH]1 has a remaining binding of 100% (binding; competition with immobilised ligand; 1 µM).
C#Cc1n[nH]c2c(-c3cn([C@@H](C)c4ccccc4)c(=O)[nH]c3=O)cc(F)cc12 has an inhibition of 3.2% (enzyme activity; inhibitor; 0.1 µM).
COc1cc(Nc2ncc(F)c(Nc3ccc4c(n3)NC(=O)C(C)(C)O4)n2)cc(OC)c1OC gave an inhibition of 0% (binding; competition with immobilised ligand; 10 µM).
